Bioassay records as filed in PubChem BioAssay.
Rows were chosen to be rich in hits. Some 3.8% of all compounds tested hit in one or more screens of this group.
KCNQ1 pot: potentiators or activators of KCNQ1 channel, primary screen, cell-based, thallium flux, high-throughput; Potassium voltage-gated channel subfamily KQT member 1 (Homo sapiens), P51787; CHO-K1 KCNQ1, thallium flux FluxOR fluorescence; active compounds read high; B-score at 10 µM; 310,000 tested, 0.35% active; AID 2648, 2010;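 active = fluorescence ratio B-score, a plate-corrected score, at least three library SD, with initial intensity B-score within 5 SD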
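Doses: Single concentration per compound, DMSO matched to controls | Test system: KCNQ1-transfected CHO-K1 cells | Timing: 90 min dye loading and 20 min compound exposure, both at room temperature | Measured by: Kinetic FluxOR thallium fluorescence, 10-s 1-Hz baseline, 110-s post-stimulus read | Medium: Assay buffer with matched DMSO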
hERG rescue: hERG rescue from dofetilide block, primary screen, cell-based, CHO-hERG, FluxOR thallium flux, dofetilide IC70; dofetilide IC70 present; activation (rescue from dofetilide block), less the hit threshold, % at 10 µM; 310,000 tested, 0.51% active; AID 1511, 2009;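 active = activation above the mean of controls blocked by dofetilide plus 5 SD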;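 note: thallium influx through hERG after potassium depolarization seen as dye fluorescence rise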
KCNK3 block: human KCNK3 channel inhibitors, primary screen, CHO cells, FluxOR thallium flux, B-score. FluxOR fluorescence; active compounds read low. 340,000 tested, 0.84% active. B-score at 10 µM. Potassium channel subfamily K member 3 (Homo sapiens), O14649;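 active = B-score under library mean minus 4 SD, starting fluorescence ratio at most library mean plus 5 SD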;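 note: more negative B-score means stronger inhibition of thallium flux through KCNK3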
KCNK9 inh: KCNK9 potassium channel inhibitors, primary screen, HEK293 cells, thallium flux | Potassium channel subfamily K member 9 (Homo sapiens), Q9NPC2 | B-score at 10 µM | AID 488922, 2010 | FluxOR thallium flux fluorescence; active compounds read low | 310,000 tested, 1.2% active;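 active = ratio B-score over 3 SD below the library mean, with starting fluorescence within 5 SD of its mean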;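 note: negative B-score means less thallium flux so channel inhibition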
Kir21 inh: inhibitors of mouse Kir2.1 inward-rectifier potassium channel | 310,000 tested, 0.85% active | Inward rectifier potassium channel 2 (Mus musculus), P35561 | B-score at 10 µM | HEK293-Kir2.1, FluxOR thallium flux fluorescence; active compounds read low;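 active = fluorescence ratio B-score at or below minus 3 SD of library scores, with starting-brightness B-score within 2 SD, cut at about -4.2 in these data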;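 note: channel flux triggered by added potassium and thallium sulfate stimulus; B-score of peak minus minimum fluorescence over baseline after thallium stimulus; more negative B-score means stronger Kir2.1 block with less thallium influx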
KCNQ1 inh: inhibitors of human KCNQ1 channel, primary screen, cell-based, thallium flux, high-throughput | Potassium voltage-gated channel subfamily KQT member 1 (Homo sapiens), P51787 | CHO-K1 KCNQ1, FluxOR thallium flux fluorescence; active compounds read high | B-score at 10 µM | 310,000 tested, 1.3% active;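 active = compounds whose thallium flux B-score, printed positive for inhibition, exceeds three library SD while starting fluorescence stays within three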;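 note: channel opened by potassium depolarization with thallium stimulus after 20 min compound exposure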
KCNQ1 inh valid: KCNQ1 potassium channel inhibitors, confirmation, cell-based, Tl flux, duplicate; shares compounds with KCNQ1 inh; KCNQ1 cell line, FluxOR thallium flux fluorescence; inhibition, % at 10 µM; 1,600 tested, 93% active; AID 588353, 2011;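 active = primary screen active, with duplicate mean exceeding buffer control mean plus 3 SD of buffer wells, cut at about 28% in these data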;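 note: 0% = buffer control ratio and 100% = XE991 inhibitor control ratio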
CHO Tl flux: thallium flux effects in parental CHO cells, counter-screen for KCNQ1 inhibitor project, cell-based, Tl flux; fluorescence ratio (Tl flux) at 10 µM; AID 588366, 2011; parental CHO-K1, FluxOR thallium flux fluorescence ratio; active compounds read low; zero means no signal rise above baseline; shares compounds with KCNQ1 inh; 1,600 tested, 21% active;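 active = mean of duplicate thallium-flux fluorescence ratios in parental host cells more than 5 SD below the buffer control mean, cut at about 0.38 in these data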;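 note: ratio is peak minus minimum fluorescence divided by baseline fluorescence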
KCNQ1 ephys val: KCNQ1 channel inhibitors, confirmation, orthogonal assay, cell-based, automated electrophysiology; shares compounds with KCNQ1 inh; KCNQ1-CHO cells, automated patch clamp current; calls only at 10 µM; 490 tested, 20% active; AID 624120, 2012;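 active = KCNQ1 current drop exceeding 3 SD of negative control wells, seen in both duplicate runs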;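 note: steady state current during a 2 s step from -80 to +40 mV; negative values mean current inhibition and positive values mean potentiation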
KCNQ2 spec: KCNQ2 channel inhibition, selectivity assay for KCNQ1 inhibitor project, cell-based | shares compounds with KCNQ1 inh | KCNQ2 cells, FluxOR thallium flux fluorescence | inhibition, % at 10 µM | 1,600 tested, 71% active | AID 651746, 2012;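 active = mean percent inhibition of the KCNQ2 thallium signal more than 5 SD above the buffer-only control wells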;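 note: KCNQ2 expressed in CHO cells; 0% = buffer control wells and 100% = XE-991 inhibitor control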
KCNQ1-KCNE1 inh: KCNQ1/KCNE1 channel inhibition, selectivity assay for KCNQ1 inhibitor project, CHO-K1 cells, thallium flux, FluxOR | shares compounds with KCNQ1 inh | FluxOR thallium flux fluorescence | inhibition, % at 10 µM | 1,600 tested, 77% active;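 active = mean percent inhibition of duplicate wells above the buffer-only control mean plus 3 SD of those controls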;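 note: 0% = buffer only wells and 100% = XE-991 inhibitor control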
KCNK9 inh conf: KCNK9 potassium channel inhibitors, confirmation, HEK293 cells, thallium flux, duplicate; FluxOR thallium flux fluorescence; AID 492992, 2010; inhibition, % at 10 µM; shares compounds with KCNK9 inh; 4,900 tested, 43% active;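 active = thallium signal inhibited by more than 5 SD of the compound-free buffer control wells, on both duplicate plates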;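 note: 0% = assay buffer control wells without compound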
Kir21 sel: mouse Kir2.1 channel inhibition, confirmation, selectivity assay for KCNK9 modulator project, cell-based, HEK293, thallium flux | inhibition, % at 10 µM | shares compounds with KCNK9 inh | 4,900 tested, 4% active | Kir2.1 cells, FluxOR thallium flux fluorescence;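 active = thallium signal drop more than 5 SD beyond the mean of the no-compound control wells, seen in both duplicate plates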;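 note: signal is fluorescence rise after thallium addition divided by baseline fluorescence; plate controls were assay buffer only for no effect and full block by chlorpromazine control for full effect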
KCNK9 uninduced: thallium flux in non-induced HEK293 cells, confirmation, counter-screen for KCNK9 inhibitor project, cell-based, second counter screen, non-induced KCNK9-HEK293; AID 492997, 2010; shares compounds with KCNK9 inh; 4,900 tested, 40% active; FluxOR thallium flux; inhibition, % at 10 µM;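 active = thallium signal drop beyond 5 SD of the untreated control mean, on both duplicate plates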;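 note: plate controls were buffer only IC0 wells for no effect and SID17386958 at its maximal inhibitory level for full effect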
KCNK3 confirm: retest of human KCNK3 channel inhibitors, confirmation, CHO cells, FluxOR thallium flux, triplicate. FluxOR fluorescence; 0% buffer, 100% carvedilol maximal block. shares compounds with KCNK3 block. AID 651638, 2012. 2,400 tested, 99% active. ratio percent of control, % at 10 µM;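 active = ratio percent of control, averaged over triplicates, above buffer control mean plus 5 SD, cut at about 64% in these data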;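 note: ratio is the fluorescence rise from min to max over baseline after thallium stimulus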
KCNK3 uninduced: thallium flux inhibition in non-induced cells, primary screen, counter-screen for KCNK3 inhibitor project, cell-based, non-induced KCNK3 line, FluxOR thallium, triplicate. thallium flux ratio (lower = more inhibition) at 10 µM. shares compounds with KCNK3 block. non-induced KCNK3 parental cells; active compounds read low. 2,400 tested, 40% active. AID 651747, 2012;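 active = thallium flux ratio, averaged over three wells, more than 5 SD below the buffer control mean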;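 note: host cells are CHO cells without KCNK3 induction; ratio is peak minus trough fluorescence over baseline then normalized to buffer controls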
Starred values were filed as active, the others as inactive; i = inactive; x = no result given; + = active, no number.

SMILES	KCNQ1 pot	hERG rescue	KCNK3 block	KCNK9 inh	Kir21 inh	KCNQ1 inh	KCNQ1 inh valid	CHO Tl flux	KCNQ1 ephys val	KCNQ2 spec	KCNQ1-KCNE1 inh	KCNK9 inh conf	Kir21 sel	KCNK9 uninduced	KCNK3 confirm	KCNK3 uninduced
Cc1cc(C)cc(OCC(O)CN2CCC(CN3C(=O)c4cccc5cccc(c45)C3=O)CC2)c1 (stereo not drawn)	i	-36	-9.5*	i	-0.96	9*	128*	0.38	i	99%*	138%*	i	i	i	111*	i
CCCC[C@@H]1CCCO[C@@](C(=O)NCc2ccc(C)o2)(C(F)(F)F)C1	i	-9	i	i	0.12	i	x	x	x	x	x	i	i	i	x	x
CN(C)S(=O)(=O)c1cccc(COC(=O)c2ccc(Cl)cc2O)c1	i	-24	-9.5*	-8.3*	1.4	7*	121*	0.43	i	96%*	117%*	50%*	i	26%*	131*	i
CC(C)CNC(=S)N1CCN(c2nc(-c3ccc(Cl)cc3)cs2)CC1	i	-7	-9.8*	i	-0.06	11*	159*	0.41	i	128%*	142%*	x	x	x	140*	0.12*
CCOC(=O)c1sc2nc(CSc3ccccc3)nc(NCCN(C)C)c2c1C	i	-21	i	i	-0.03	i	x	x	x	x	x	x	x	x	x	x
